Experimental data taken from ChEMBL document CHEMBL1146028, “Dibasic non-imidazole histamine H3 receptor antagonists with a rigid biphenyl scaffold” (Bioorg Med Chem Lett, 2006).
Active and inactive are the calls of the source. The calls are words filed in the database; no cut-off is given here.

Assays:
Histamine H3 receptor [1] = molecular target: T1, Histamine H3 receptor (Homo sapiens, UniProt Q9Y5N1); assay: Displacement of [3H]RAMHA from human histamine H3 receptor transfected in SK-N-MC cells; format: cell-based
T1 sequence (Q9Y5N1 whole entry): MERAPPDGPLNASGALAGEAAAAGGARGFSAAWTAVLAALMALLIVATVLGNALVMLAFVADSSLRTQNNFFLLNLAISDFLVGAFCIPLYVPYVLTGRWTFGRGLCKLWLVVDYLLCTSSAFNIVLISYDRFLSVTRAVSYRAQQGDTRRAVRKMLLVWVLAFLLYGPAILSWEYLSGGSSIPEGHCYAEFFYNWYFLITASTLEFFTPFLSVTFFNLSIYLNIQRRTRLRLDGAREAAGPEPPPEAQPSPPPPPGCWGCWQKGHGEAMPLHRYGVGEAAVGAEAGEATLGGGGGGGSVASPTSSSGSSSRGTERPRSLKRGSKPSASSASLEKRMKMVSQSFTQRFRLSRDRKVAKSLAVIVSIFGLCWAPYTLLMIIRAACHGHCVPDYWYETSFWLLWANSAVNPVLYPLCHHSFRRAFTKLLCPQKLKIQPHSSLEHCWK
Outline: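 Membranes from SK-N-MC cells stably expressing human H3 receptor, incubated 60 min at room temperature with 0.5 nM [3H](R)-α-methylhistamine in 50 mM Tris–HCl/5 mM EDTA, pH 7.4; compounds 0.01 nM–10 µM. Filtration, two ice-cold washes, scintillation counting. Non-specific binding: 10 µM histamine. IC50 estimated from displacement curves.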

[2] = molecular target: T2, Acetylcholinesterase (Rattus norvegicus) (UniProt P37136); assay: Inhibition of AChE in rat brain at 10 uM; format: tissue-based
T2 sequence (whole entry): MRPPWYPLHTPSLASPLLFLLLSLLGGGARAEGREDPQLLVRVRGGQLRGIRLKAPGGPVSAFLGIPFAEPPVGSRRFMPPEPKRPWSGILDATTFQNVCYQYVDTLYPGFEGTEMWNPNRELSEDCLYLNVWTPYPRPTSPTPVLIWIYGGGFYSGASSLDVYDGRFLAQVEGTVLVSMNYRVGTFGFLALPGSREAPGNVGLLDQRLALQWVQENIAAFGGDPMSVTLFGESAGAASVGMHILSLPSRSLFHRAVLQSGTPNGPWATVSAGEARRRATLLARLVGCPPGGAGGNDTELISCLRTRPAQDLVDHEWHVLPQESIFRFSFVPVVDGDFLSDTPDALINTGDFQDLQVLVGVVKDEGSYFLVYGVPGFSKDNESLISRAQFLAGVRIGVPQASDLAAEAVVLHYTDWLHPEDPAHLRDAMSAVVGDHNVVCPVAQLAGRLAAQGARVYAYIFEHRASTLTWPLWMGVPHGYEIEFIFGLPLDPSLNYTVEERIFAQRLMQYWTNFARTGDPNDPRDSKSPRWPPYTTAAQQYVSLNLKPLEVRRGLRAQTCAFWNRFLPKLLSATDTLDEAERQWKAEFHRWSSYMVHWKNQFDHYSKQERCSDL

[3] = molecular target: Histamine H3 receptor (Cavia porcellus) (UniProt Q9JI35); assay: Activity at histamine H3 receptor assessed as RAMHA-induced inhibition of electrically-stimulated guinea pig isolated ileum; format: functional, tissue-based; conditions: filed as antagonist
Chain of Histamine H3 receptor (Cavia porcellus) (Q9JI35 whole entry): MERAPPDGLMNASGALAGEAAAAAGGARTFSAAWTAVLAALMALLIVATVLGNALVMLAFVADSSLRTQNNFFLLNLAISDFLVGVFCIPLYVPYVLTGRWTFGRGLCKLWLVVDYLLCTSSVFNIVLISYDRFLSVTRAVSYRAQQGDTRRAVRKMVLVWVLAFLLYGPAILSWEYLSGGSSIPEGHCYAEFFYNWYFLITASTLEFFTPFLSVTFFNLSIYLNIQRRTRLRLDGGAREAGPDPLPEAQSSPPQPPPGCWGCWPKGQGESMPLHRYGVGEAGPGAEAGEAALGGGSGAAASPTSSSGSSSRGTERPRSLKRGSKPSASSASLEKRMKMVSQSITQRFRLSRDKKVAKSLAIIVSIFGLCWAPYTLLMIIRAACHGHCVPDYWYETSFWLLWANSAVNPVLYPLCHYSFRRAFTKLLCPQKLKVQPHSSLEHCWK

[4] = molecular target: Histamine H1 receptor (Cavia porcellus) (UniProt P31389); assay: Activity at histamine H1 receptor in isolated guinea pig ileum up to 10 uM; format: functional, tissue-based
Chain of Histamine H1 receptor (Cavia porcellus) (P31389 whole entry): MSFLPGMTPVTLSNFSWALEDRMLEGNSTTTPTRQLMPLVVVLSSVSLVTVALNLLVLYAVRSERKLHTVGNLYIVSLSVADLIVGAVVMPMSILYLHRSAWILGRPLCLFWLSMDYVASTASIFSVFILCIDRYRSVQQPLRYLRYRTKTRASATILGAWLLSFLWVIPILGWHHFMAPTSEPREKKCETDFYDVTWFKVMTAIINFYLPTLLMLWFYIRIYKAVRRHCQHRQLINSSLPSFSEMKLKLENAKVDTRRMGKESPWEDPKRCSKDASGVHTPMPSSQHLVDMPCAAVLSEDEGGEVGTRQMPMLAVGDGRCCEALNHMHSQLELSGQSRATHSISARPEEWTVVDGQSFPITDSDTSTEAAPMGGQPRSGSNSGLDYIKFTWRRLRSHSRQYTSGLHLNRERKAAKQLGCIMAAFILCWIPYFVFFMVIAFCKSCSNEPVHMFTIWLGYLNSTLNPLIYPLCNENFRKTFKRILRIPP

[5] = molecular target: Histamine H2 receptor (Cavia porcellus) (UniProt P47747); assay: Activity at histamine H2 receptor in isolated guinea pig atrium up to 10 uM; format: functional, tissue-based; conditions: Cardiac atrium
Chain of Histamine H2 receptor (Cavia porcellus) (P47747 whole entry): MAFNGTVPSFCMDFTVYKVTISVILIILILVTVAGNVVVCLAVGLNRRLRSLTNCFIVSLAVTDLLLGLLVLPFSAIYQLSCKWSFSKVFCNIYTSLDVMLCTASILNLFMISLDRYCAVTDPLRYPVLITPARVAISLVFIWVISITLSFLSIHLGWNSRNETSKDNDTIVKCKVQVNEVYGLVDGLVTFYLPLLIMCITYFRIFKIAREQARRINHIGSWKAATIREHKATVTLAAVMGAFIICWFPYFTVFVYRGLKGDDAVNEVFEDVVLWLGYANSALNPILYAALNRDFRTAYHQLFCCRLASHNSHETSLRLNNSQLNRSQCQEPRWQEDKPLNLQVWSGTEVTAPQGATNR

Histamine H3 receptor [6] = molecular target: Histamine H3 receptor (Rattus norvegicus, UniProt Q9QYN8); assay: Displacement of [3H]RAMHA from histamine H3 receptor in rat brain membranes; format: cell membranes
Chain of Histamine H3 receptor (Rattus norvegicus, UniProt Q9QYN8) (Q9QYN8 whole entry): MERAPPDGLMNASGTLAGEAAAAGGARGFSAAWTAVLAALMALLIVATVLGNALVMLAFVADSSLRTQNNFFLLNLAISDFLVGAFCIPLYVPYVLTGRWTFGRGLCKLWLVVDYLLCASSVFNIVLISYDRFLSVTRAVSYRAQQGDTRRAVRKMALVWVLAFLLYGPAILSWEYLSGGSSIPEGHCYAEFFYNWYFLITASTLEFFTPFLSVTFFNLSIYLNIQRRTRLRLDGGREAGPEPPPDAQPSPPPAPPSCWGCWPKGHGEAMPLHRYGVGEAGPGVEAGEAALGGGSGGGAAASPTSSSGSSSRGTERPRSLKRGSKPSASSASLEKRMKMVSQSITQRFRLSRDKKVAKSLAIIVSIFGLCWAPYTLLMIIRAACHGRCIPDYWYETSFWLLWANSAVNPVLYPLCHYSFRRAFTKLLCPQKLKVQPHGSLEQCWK
Outline: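 Rat cerebral cortex membranes incubated 60 min at room temperature with 0.5 nM [3H](R)-α-methylhistamine in 50 mM Tris–HCl/0.5 mM EDTA/50 mM NaCl, pH 7.4; compounds 0.01 nM–10 µM. Rapid filtration, two ice-cold buffer washes, scintillation counting. Non-specific binding: 10 µM thioperamide. IC50 from displacement curves; mean of three experiments.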

Histamine H3 receptor [7] = molecular target: T1, Histamine H3 receptor; assay: Antagonist activity against histamine H3 receptor assessed as beta galactosidase reporter gene transactivation in SK-N-MC cells; format: functional, cell-based
Outline: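 SK-N-MC cells expressing human H3 receptor; compounds (0.1 nM–10 µM) added to media, 5 min later forskolin (5 µM) and cumulative (R)-α-methylhistamine (0.1 nM–1 µM). After 6 h at 37 °C, cells lysed (0.5% Triton, 40 mM β-mercaptoethanol); read-out by absorbance 570 nm after overnight incubation at 20 °C.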

Compound	Ki (Histamine H3 receptor [1]) [nM]	Activity [3]	Activity [4]	Activity [5]	Ki (Histamine H3 receptor [6]) [nM]	pKb (Histamine H3 receptor [7])	inhibition [2] [%]
CC1CCN(Cc2ccc(-c3ccc(CN4CCC(C)CC4)cc3)cc2)CC1	6.17	Antagonist	inactive	inactive	15.1		50
c1cc(-c2ccc(CN3CCCCC3)cc2)ccc1CNC1CCCCC1	1.7	Antagonist	inactive	inactive	9.12		50
c1cc(-c2ccc(CNC3CCCCC3)cc2)ccc1CNC1CCCCC1	562	Antagonist	inactive	inactive	2090		
c1cc(CN2CCCCC2)ccc1CN1CCCCC1	1230	Antagonist	inactive	inactive	4070		
NCc1ccc(-c2ccc(CN)cc2)cc1	4470	Antagonist	inactive	inactive	8710		
CC(=O)N1CCN(Cc2ccc(-c3ccc(CN4CCN(C(C)=O)CC4)cc3)cc2)CC1	1410	Antagonist	inactive	inactive	3890		
CCCCCNCc1ccc(-c2ccc(CNCCCCC)cc2)cc1	759	Antagonist	inactive	inactive	3310		
CC1CC(C)CN(Cc2ccc(-c3ccc(CN4CC(C)CC(C)C4)cc3)cc2)C1 (stereo not drawn)	398	Antagonist	inactive	inactive	676		

Continued, in another order:

Ki (Histamine H3 receptor [1]) [nM]	Activity [3]	Activity [4]	Activity [5]	Ki (Histamine H3 receptor [6]) [nM]	pKb (Histamine H3 receptor [7])	Compound	inhibition [2] [%]
12.3	Antagonist	inactive	inactive	81.3		c1cc(-c2ccc(CN3CCOCC3)cc2)ccc1CN1CCOCC1	
1.17	Antagonist	inactive	inactive	3.98		c1cc(-c2ccc(CCN3CCCCC3)cc2)ccc1CCN1CCCCC1	
46.8	Antagonist	inactive	inactive	115		O=C1CCCCN1Cc1ccc(-c2ccc(CN3CCCCC3)cc2)cc1	
37.2	Antagonist	inactive	inactive	214		CN(Cc1ccc(-c2ccc(CN(C)C3CCCCC3)cc2)cc1)C1CCCCC1	
6.31	Antagonist	inactive	inactive	46.8		CC(=O)N1CCN(Cc2ccc(-c3ccc(CN4CCCCC4)cc3)cc2)CC1	
0.339	Antagonist	inactive	inactive	1.2	8.77	c1cc(-c2ccc(CN3CCCCC3)cc2)ccc1CN1CCCCC1	
1.86	Antagonist	inactive	inactive	6.61		CN(C)Cc1ccc(-c2ccc(CN(C)C)cc2)cc1	
